Screening data: PubChem, several laboratories
SKKanGAS inh: S. pyogenes SKKanGAS growth inhibitors in kanamycin, primary screen, streptokinase expression inhibitor project, SKKanGAS strain, BacTiter-Glo luminescence | 6 h | AID 1662, 2009 | 300,000 compounds, 1.3% hits | inhibition, % at 7.5 µM;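 active = mean replicate score, as percent of positive control median, at least 50; inconclusive = mean below 50 but one replicate at or above 50; inactive = mean and every replicate below 50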;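 note: strain carries kanamycin resistance gene driven by streptokinase promoter and grows in 40 µg/ml kanamycin; loss of luminescence reflects streptokinase promoter inhibition or plain growth inhibition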
Beta apoptosis: inhibitors of cytokine-induced beta cell apoptosis, primary screen, luminescence | AID 435005, 2010 | 300,000 compounds, 0.8% hits | INS-1E cytokine-induced death, ATP luminescence, 48 h; percent of positive-control rescue, neutral wells zero | protection from apoptosis, % (no concentration beside the values);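 active = Every replicate reaches about 75%, or at least half do and their mean reaches it too, limit read from the data; inconclusive = At least half of replicates reach the limit but their mean does not; inactive = Under half of replicates reach the limit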;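 note: higher means more ATP so stronger rescue from cytokine killing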
Mdm2 MdmX PPI: inhibitors of human Mdm2-MdmX association, primary screen, cell-based, luminescence, split luciferase, SaOS-2, uHTS | Protein Mdm4 (Homo sapiens) + E3 ubiquitin-protein ligase Mdm2 (Homo sapiens), … | SaOS-2 split-luciferase Mdm2/MdmX complementation | inhibition, % at 8 µM | 330,000 compounds, 3% hits;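 active = inhibition of at least 50% at 8 µM in the primary screen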
Target sequence (O15151 whole entry, looked up): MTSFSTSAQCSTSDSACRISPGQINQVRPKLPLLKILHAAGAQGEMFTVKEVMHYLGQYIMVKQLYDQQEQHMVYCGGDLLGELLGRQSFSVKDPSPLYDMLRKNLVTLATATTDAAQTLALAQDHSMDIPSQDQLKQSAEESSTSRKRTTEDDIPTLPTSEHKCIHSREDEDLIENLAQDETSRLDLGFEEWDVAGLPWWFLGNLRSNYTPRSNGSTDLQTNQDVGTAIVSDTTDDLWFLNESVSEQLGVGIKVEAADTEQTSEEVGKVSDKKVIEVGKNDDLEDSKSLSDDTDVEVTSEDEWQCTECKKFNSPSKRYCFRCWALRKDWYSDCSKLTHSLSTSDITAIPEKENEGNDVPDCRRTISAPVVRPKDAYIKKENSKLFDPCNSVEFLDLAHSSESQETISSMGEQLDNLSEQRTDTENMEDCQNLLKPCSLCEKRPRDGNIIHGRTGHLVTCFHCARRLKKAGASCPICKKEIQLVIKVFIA
Target sequence (Q00987 whole entry, looked up): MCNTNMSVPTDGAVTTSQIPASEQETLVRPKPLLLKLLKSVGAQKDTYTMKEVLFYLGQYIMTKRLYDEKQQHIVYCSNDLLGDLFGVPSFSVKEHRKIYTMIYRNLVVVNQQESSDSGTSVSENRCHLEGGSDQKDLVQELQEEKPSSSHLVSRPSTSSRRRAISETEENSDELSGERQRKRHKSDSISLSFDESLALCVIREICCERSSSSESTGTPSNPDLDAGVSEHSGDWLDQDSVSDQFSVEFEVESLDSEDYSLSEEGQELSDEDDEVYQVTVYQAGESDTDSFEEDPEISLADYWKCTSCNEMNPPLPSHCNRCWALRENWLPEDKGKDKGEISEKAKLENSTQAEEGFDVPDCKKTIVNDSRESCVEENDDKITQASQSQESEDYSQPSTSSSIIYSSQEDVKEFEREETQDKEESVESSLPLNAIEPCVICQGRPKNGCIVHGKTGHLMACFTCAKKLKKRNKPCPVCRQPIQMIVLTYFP
CSC inhib: cancer stem cell viability inhibitors, primary screen, luminescence; cancer stem cell-like cells viability; inhibition, % at 7.5 µM; 300,000 compounds, 1.1% hits; in the data active = inhibition above about 75%; inconclusive = no clear call, values can overlap the other calls; tested in HMLE shEcad cells
Calb FLC: C. albicans growth inhibition with fluconazole, primary screen, CaCi-2 strain, Alamar Blue fluorescence; C. albicans CaCi-2 (fluconazole-resistant clinical isolate) + fluconazole, 48 h; 300,000 compounds, 0.57% hits; growth inhibition, % (test concentration not listed);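 active = growth inhibition above about 58% in most replicates, limit read from the data, passing the limit was not always enough; inconclusive = exactly half the replicates above a set limit; inactive = most replicates below a set limit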;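 note: all wells also contain fluconazole at 8 µg/ml as a sub-toxic cotreatment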
T cruzi repl: inhibitors of intracellular T. cruzi growth, primary screen, luminescence, NIH3T3 host cells; inhibition, % (no concentration beside the values); T. cruzi beta-gal in NIH3T3, 90 h; 300,000 compounds, 1.4% hits;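 active = mean inhibition across valid replicates above about 55%, limit read from the data; inconclusive = mean below that limit but half or more replicates reach it; inactive = mean below it, under half of replicates reach it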;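 note: signal also drops with host cell toxicity which is not excluded here; higher percent means less beta-gal luminescence so fewer parasites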
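compound dosing = single 50 nL compound addition per well in DMSO | material = NIH/3T3 host cells with β-galactosidase reporter T. cruzi | input = 5,000 host fibroblasts per well | timing = ≥90 h infection period, 3 h prior cell attachment | read-out basis = percent inhibition of parasite-derived β-gal signal | detection = GalScreen β-gal luminescence, detergent lysis, 60 min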
Mdm2-MdmX conf: Mdm2-MdmX complex disruptors, retested hits, confirmation, luminescence, single concentration | inhibition, % at 8 µM | Mdm2-MdmX binding, luminescent assay | shares compounds with Mdm2 MdmX PPI | 10,000 compounds, 55% hits; in the data active = inhibition above about 40%
FLuc counter: full-length luciferase signal inhibition, confirmation, counter-screen for Mdm2/MdmX interaction inhibitor project, cell-based, single concentration, SaOS-2. 6,200 compounds, 77% hits. shares compounds with Mdm2 MdmX PPI. inhibition, % at 8 µM. SaOS-2 full-length luciferase counterscreen, luminescence;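 active = mean inhibition at 8 µM reaching about 37%, which flags the compound as non-specific, limit read from the data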;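 note: p53-null SaOS-2 cells with luciferase driven by a doxycycline-inducible promoter; compound on cells about two nights before reading with doxycycline added after day one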
Of the large screens only hits and unclear results are named; the others gave an inactive call (follow-up assays come after a bar, where shown). Compounds with a hit are over-represented: about 5.7% of the library has one in this group of screens.

Cc1ccc(-n2c(SCC(=O)N(C)C3CCS(=O)(=O)C3)nc3ccccc3c2=O)c(C)c1 (stereo not drawn)	none (no result: SKKanGAS inh, Calb FLC, T cruzi repl)
CCOc1ccc(C(=O)Nc2ccc(NC(=O)c3ccco3)c(Cl)c2)cc1Cl	Mdm2 MdmX PPI 61.9 | Mdm2-MdmX conf 49.2 | FLuc counter 93.7
O=[N+]([O-])c1cc([N+](=O)[O-])c2cc3ccccc3nc2c1	Mdm2 MdmX PPI 82, CSC inhib 80 | Mdm2-MdmX conf inactive
COc1ccc(CNC(=O)CNC(C)c2ccc(F)cc2)cc1 (stereo not drawn)	none
COc1cc(-c2noc(C)c2C#CC2(N)CCCCC2)cc(OC)c1OC	none
Cc1[nH]c2c(ccc3ccccc32)c1C1C(CCN)C1(C)C (stereo not drawn)	Beta apoptosis inconclusive, Mdm2 MdmX PPI 60.9, T cruzi repl 64.8 | Mdm2-MdmX conf 40.3 | FLuc counter 77.1
COc1ccc(C(=O)O)cc1S(=O)(=O)N1CCN(Cc2ccc3c(c2)OCO3)CC1	none (no result: SKKanGAS inh, Calb FLC, T cruzi repl)
CCCCCCCC(=O)NNC(=O)c1c(O)c2ccccc2[nH]c1=O	none
CC(=O)c1ccc(Nc2nc(=O)c3cccnc3s2)cc1	none
Cc1cc(C)nc(S/C=C/C(=O)c2ccc(F)cc2)n1	Mdm2 MdmX PPI 100.9 | Mdm2-MdmX conf inactive
O=C(CNC(=O)c1ccccc1)NCC(O)c1ccc([N+](=O)[O-])cc1 (stereo not drawn)	none
Cc1ccc(C)c(NC(=O)c2ccccc2NS(=O)(=O)c2cc([N+](=O)[O-])ccc2C)c1	Beta apoptosis 111.6, Mdm2 MdmX PPI 89.5, CSC inhib 97.4 (no result: SKKanGAS inh, Calb FLC) | Mdm2-MdmX conf 93.5 | FLuc counter 40.2
CCN(CC)CCOC(=O)c1ccc(NC(=O)CCCN2C(=O)/C(=C/c3cccs3)SC2=S)cc1	Mdm2 MdmX PPI 59.3 | Mdm2-MdmX conf inactive
CC(=O)Nc1nc2ccccc2n1Cc1ccccc1Cl	SKKanGAS inh 51.6, Mdm2 MdmX PPI 66.7 | Mdm2-MdmX conf 59.5 | FLuc counter 66.7
O=C(C1CC1)N1c2ccccc2Sc2ccccc21	Mdm2 MdmX PPI 61.4 | Mdm2-MdmX conf 55.4 | FLuc counter 75.0
COc1c(C)cc(C(=O)C2CCCN(Cc3cnc(N4CCOCC4)s3)C2)cc1C (stereo not drawn)	none
Cc1ccc2sc(N(CCCN(C)C)C(=O)c3ccc(S(=O)(=O)N4CCc5ccccc5C4)cc3)nc2c1C	Mdm2 MdmX PPI 98 (no result: Beta apoptosis) | Mdm2-MdmX conf 75 | FLuc counter 51
Cc1ccc(SCc2c(-c3ccccc3)nn(C)c2Cl)cc1	none
Cc1ccc(S(=O)(=O)Nc2cccc(C(=O)N3CCOCC3)c2)c(C)c1NS(C)(=O)=O	none
COc1ccc(C(=O)NCC(=O)OCC(=O)c2ccc(Cl)cc2)cc1OC	none
CSc1cccc(N2CC(C(=O)N(CC(C)C)c3c(N)n(Cc4ccccc4)c(=O)[nH]c3=O)CC2=O)c1 (stereo not drawn)	none (no result: Beta apoptosis)
Oc1ccccc1Nc1nc(NCc2ccccc2)c2ccccc2n1	Mdm2 MdmX PPI 83.4, CSC inhib 102.7 | Mdm2-MdmX conf inactive
CCN(CC)CCOc1ncnc2c1oc1ccccc12	none
CC(NC(=O)/C(C#N)=C/c1ccc([N+](=O)[O-])o1)c1ccccc1 (stereo not drawn)	SKKanGAS inh 57.5, Mdm2 MdmX PPI 100.3 (no result: CSC inhib) | Mdm2-MdmX conf inactive
COc1ccc(CC(=O)Nc2ccc(S(=O)(=O)N3CCC(C)CC3)cc2)c(OC)c1	none (no result: SKKanGAS inh, Calb FLC, T cruzi repl)
COc1ccc(-c2cc(-c3ccccc3)c(C#N)c(S(C)(=O)=O)n2)cc1	Mdm2 MdmX PPI 89.8 (no result: Calb FLC) | Mdm2-MdmX conf inactive
COc1ccccc1-c1cc(C(F)(F)F)n2ncc(C(=O)N3CCc4ccccc4C3)c2n1	none
O=C(OCC(=O)N1CCOCC1)c1ccc(Cl)cc1[N+](=O)[O-]	none
C=CCn1c(O)c(N=NC(=S)Nc2ccccc2F)c2ccccc21	SKKanGAS inh 101, Mdm2 MdmX PPI 76 | Mdm2-MdmX conf 57 | FLuc counter 50
C=CCOc1ccc(C(=O)n2cc(C(=O)OC)c3ccccc32)cc1	none
Cc1cc(NC(=O)Cc2ccccc2)nc2c1c(=O)oc1ccccc12	Mdm2 MdmX PPI 74 | Mdm2-MdmX conf inactive
O=C1NC[C@H](c2ccccc2)OC(=O)[C@H](Cc2ccc(F)cc2)C/C=C\C[C@H]1CC(=O)N(CCO)Cc1ccccc1	Mdm2 MdmX PPI 81 (no result: SKKanGAS inh, Calb FLC, T cruzi repl) | Mdm2-MdmX conf 63 | FLuc counter 47
CCOC(=O)N1CCN(S(=O)(=O)c2ccc(C(=O)Nc3nc4ccc(F)cc4s3)cc2)CC1	Mdm2 MdmX PPI 55 | Mdm2-MdmX conf inactive
C[C@]12c3[nH]c4cc(-c5ccco5)ccc4c3CCN1C(=O)[C@@H](CC(=O)NCC13CC4CC(CC(C4)C1)C3)C[C@@H]2C(=O)N1CCOCC1	Mdm2 MdmX PPI 85 (no result: SKKanGAS inh, Beta apoptosis, CSC inhib, Calb FLC, T cruzi repl) | Mdm2-MdmX conf inactive
Cc1ccc(CSc2nccc(-c3c(C)nc4ccccn34)n2)cc1	Mdm2 MdmX PPI 66 | Mdm2-MdmX conf 46 | FLuc counter 53
Cc1ccccc1-n1ncc2c1CC(C)(C)CC2NC(=O)CN1CCCC1=O (stereo not drawn)	none
CCN1C(=O)/C(=C\c2nc3ccccc3c(=O)n2-c2ccccc2)c2ccccc21	Mdm2 MdmX PPI 51 (no result: Beta apoptosis, CSC inhib) | Mdm2-MdmX conf inactive
C=CCc1cccc(/C=N/NC(=O)c2ccccc2OC)c1O	Beta apoptosis 94, Mdm2 MdmX PPI 66, T cruzi repl 62 | Mdm2-MdmX conf 70 | FLuc counter 47
COc1ccc(-c2nc(NC(=O)c3ccccc3)sc2-c2ccc([N+](=O)[O-])cc2)cc1	Mdm2 MdmX PPI 64 | Mdm2-MdmX conf inactive
O=[N+]([O-])c1cc(-c2ncccn2)c([N+](=O)[O-])s1	Mdm2 MdmX PPI 93.2, CSC inhib inconclusive | Mdm2-MdmX conf 42.2 | FLuc counter inactive
COc1ccc(-n2c(/C=C3\C(=O)N(C)c4ccccc43)nc3ccccc3c2=O)cc1	Mdm2 MdmX PPI 61 | Mdm2-MdmX conf inactive
CN(C(=O)COC(=O)Cn1cnc2ccccc21)C1CCCCC1	none (no result: SKKanGAS inh, Calb FLC, T cruzi repl)
CCN(CC1CCCO1)C(=O)c1cc(COc2ccc(F)cc2F)on1 (stereo not drawn)	none
N#Cc1c(-c2ccccc2)cc(-c2ccc(O)cc2)nc1N	none (no result: Beta apoptosis, CSC inhib)
COc1ccc(S(=O)(=O)Nc2ccc(F)c(F)c2)cc1C(=O)N1CCOCC1	none
Clc1ccc2c(c1)CCc1cccnc1C2=C1CCNCC1	Mdm2 MdmX PPI 61.3 (no result: Beta apoptosis, CSC inhib, Calb FLC) | Mdm2-MdmX conf inactive
COc1ccccc1-c1csc(NC(=O)c2cc(-c3cccs3)nc3ccccc23)n1	none
